Assay [1] addresses T1, Protein kinase C (PKC) (Homo sapiens) (UniProt O94806+P41743+P17252+P05129+Q05655+P05771+Q05513+Q02156+P24723+Q15139+Q04759). Kind of assay: Inhibition of PKC activation in PMA-treated human fibroblasts assessed as inhibition of translocation to plasma membrane at 2 uM pretreated for 1 hr followed by 15 mins challenged with PMA by Western blot/densitometric analysis. The method in brief:
(§1)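 Primary human dermal fibroblasts in 10% FBS DMEM, pretreated 1 h at 37 °C with compound (ethanol vehicle, 0.2–2 range), then 100 nM PMA for 15 min. Controls received 0.005% ethanol ± PMA. 10 µg membrane protein on 10% SDS-PAGE/PVDF, probed with anti-PKC; densitometry. IC50 derived from the inhibition curve.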
Background: In western blotting, separated proteins are transferred to a membrane and probed.

Assay [2] concerns the target T1, Protein kinase C (PKC) (Homo sapiens). As to the kind of experiment: Inhibition of PKC activation in PMA-treated human fibroblasts assessed as inhibition of translocation to plasma membrane at 0.2 uM pretreated for 1 hr followed by 15 mins challenged with PMA by Western blot/densitometric analysis. The method in brief:
as §1

The target is the same in assay [3]. As to the kind of experiment: Inhibition of PKC activation in human U87MG cells assessed as inhibition of translocation to plasma membrane at 2 uM after 24 hrs by Western blot/densitometric analysis. Conditions: U-87MG ATCC. Type of assay: cell-based. The essentials: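 U87MG cells (4 × 10^5) cultured in DMEM high glucose/10% FBS, treated 24 h at 37 °C; controls received 0.005% ethanol. Means ± S.D. of three experiments, Student's t-test.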

A short description of assay [4]: Suppression of PKC delta mRNA expression in PMA-treated human fibroblasts at 2 uM pretreated for 1 hr followed by 15 mins challenged with PMA by RT-PCR analysis. Type of assay: functional, cell-based. Conditions: Fibroblast. The method in brief:
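Fibroblasts pretreated 1 h, then 100 nM PMA for 15 min. RNA taken for real-time PCR of PKCα and PKCδ with SYBR Green and 0.2 µM primers. Cycling: 95 °C for 3 min, then 40 cycles of 95 °C 10 s / 58 °C 30 s; specificity checked by melting curve. Means ± S.D. of four experiments, Student's t-test.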

Assay [5] deals with T1, Protein kinase C (PKC) (Homo sapiens). Kind of assay: Inhibition of PKC activation in PMA-treated human fibroblasts assessed as decrease in ERK1/2 phosphorylation at 2 uM pretreated for 1 hr followed by 15 mins challenged with PMA by Western blot/densitometric analysis. The method in brief: (§2)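 Primary human dermal fibroblasts, 5 × 10^5 cells seeded in DMEM/10% FBS; after 24 h, compound (ethanol vehicle) in 10% FBS DMEM for 1 h at 37 °C, then 100 nM PMA for 15 min. Controls received 0.005% ethanol ± PMA. Cells sonicated; 25 µg total lysate run on 10% SDS-PAGE, blotted to PVDF and probed with phospho-specific antibodies; densitometry.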

The test system of assay [6] is U-87 MG. As to the kind of experiment: Inhibition of human U87MG cell migration assessed as reduction in wound size at 2 uM pretreated for 48 hrs measured after 30 hrs of scratching by scratch migration assay relative to control. The assay is classed as functional, U-87MG ATCC. The essentials: (§3)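 U87MG cells (8 × 10^4) pretreated 48 h in 10% FBS DMEM, ethanol-only controls. Wound width photographed under phase contrast at 0, 6, 24 and 30 h post-scratch.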

A short description of assay [7]: Antitumor activity against human U87MG cells assessed as reduction in [3H]thymidine incorporation at 2 uM after 48 hrs by beta counting. More on the design: scale not given: the % may be the effect or the level left. The assay is classed as functional, U-87MG ATCC. The method in brief: (§4)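 [3H]thymidine incorporation in U87MG cells: 4 × 10^4 cells plated, treated 24 h or 48 h; […] [3H]thymidine added for final 4 h at 37 °C; radioactivity counted in trichloroacetic acid-insoluble material by β-counter. Means ± S.D. of four experiments.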
On the technique in general: Incorporation of labelled thymidine or its analogues reports DNA synthesis.

Assay [8] addresses T1, Protein kinase C (PKC) (Homo sapiens). As to the kind of experiment: Inhibition of PKC activation in PMA-treated human fibroblasts assessed as decrease in Raf phosphorylation at 2 uM pretreated for 1 hr followed by 15 mins challenged with PMA by Western blot/densitometric analysis. The method in brief:
as §2

The target of a further assay is Protein kinase C (PKC). Kind of assay: Inhibition of PKC activation in PMA-treated human fibroblasts assessed as inhibition of translocation to plasma membrane cells pretreated for 1 hr followed by 15 mins challenged with PMA by Western blot/densitometric analysis. The method in brief:
as §1

The target of assay [9] is T1, Protein kinase C (PKC) (Homo sapiens). As to the kind of experiment: Inhibition of PKC activation in PMA-treated human fibroblasts assessed as decrease in MEK phosphorylation at 2 uM pretreated for 1 hr followed by 15 mins challenged with PMA by Western blot/densitometric analysis. The essentials:
as §2

Assay [10] concerns U-87 MG. As to the kind of experiment: Inhibition of human U87MG cell migration at 2 uM pretreated for 48 hrs measured after 6 to 30 hrs of scratching by scratch migration assay relative to control. As to conditions: U-87MG ATCC. The assay is classed as functional, cell-based. The method in brief:
as §3

For assay [11], the target named is T1, Protein kinase C (PKC) (Homo sapiens). As to the kind of experiment: Inhibition of PKC activation in PMA-treated human fibroblasts assessed as decrease in FAK phosphorylation at 2 uM pretreated for 1 hr followed by 15 mins challenged with PMA by Western blot/densitometric analysis. The method in brief: as §2
A short description of assay [12]: Antitumor activity against human U87MG cells assessed as reduction in [3H]thymidine incorporation at 2 uM after 24 hrs by beta counting. The assay is classed as functional, U-87MG ATCC. More on the design: scale not given: the % may be the effect or the level left. The essentials: as §4

The values that follow come from ChEMBL document CHEMBL1770116, “Glycoglycerolipid analogues inhibit PKC translocation to the plasma membrane and downstream signaling pathways in PMA-treated fibroblasts and human glioblastoma cells, U87MG” (Eur J Med Chem, 2011).

Activity calls are given as the source filed them. The calls are words filed in the database; no cut-off is given here.

`O=C(CC1CCCCC1)OC[C@H]1O[C@@H](OC(CO)CO)[C@H](O)[C@@H](O)[C@H]1O`: the figures for the inhibition in assay [1] and in assay [2] were 52% and 38%, respectively.
With `CCCCCCCCCC(=O)OC[C@H]1O[C@@H](OC(CO)CO)[C@H](O)[C@@H](O)[C@H]1O`, the inhibition result in [3] was “inactive”.
In the case of `CC(C)CC(=O)OC[C@H]1O[C@@H](OC(CO)CO)[C@H](O)[C@@H](O)[C@H]1O`, in [4], the outcome was Active. The inhibition entry (in assay [5]; in assay [8]; in [9]; in the assay with U-87 MG [10]; in [11]) was “Active” throughout. Further, the values for the inhibition in [1], in assay [3] and in assay [2] were 99%, 58% and 23%, respectively. The inhibition at 2 µM with U-87 MG [6] came to 16%. Also, the Activity stood at 30% in assay [7] and 25% in [12]. In addition, on Protein kinase C (PKC), the IC50 came out at 0.48 µM.
As to `CCCCCC(=O)OC[C@H]1O[C@@H](OC(CO)CO)[C@H](O)[C@@H](O)[C@H]1O`, the inhibition in assay [1] came to 64%; in [2], 35%.
`OCC(CO)O[C@@H]1O[C@H](CO)[C@H](O)[C@H](O)[C@H]1O`: the inhibition is 50% in assay [1] and 27% in assay [2].

What is called inhibition is the percentage by which the read-out fell short of the control. A word on the IC50: it is the concentration that inhibits the measured activity by half.
